Reference: ChEMBL document CHEMBL4732034, “Amino alcohol acrylonitriles as broad spectrum and tumour selective cytotoxic agents” (RSC Med Chem, 2021)

Experiments:
U-87 MG = assay: Cytotoxicity against human U87 cells assessed as growth inhibition measured after 72 hrs by SRB assay; format: functional, U-87MG ATCC
In short: (§1)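 Cancer lines were kept in DMEM with 10% FBS and glutamine at 37 °C, 5% CO2, and seeded at 2500–4000 cells per well in duplicate. Compound (from 40 mM DMSO stocks) was added 24 h after plating and left for 72 h. Cells were TCA-fixed, stained with SRB and read at 540 nm. GI50 came from an eight-point dose-response, using the change from day-0 optical density, with three to four independent replicates.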

A2780 = assay: Cytotoxicity against human A2780 cells assessed as growth inhibition measured after 72 hrs by SRB assay; format: functional; in short: as §1
NCI-H460 = assay: Cytotoxicity against human H460 cells assessed as growth inhibition measured after 72 hrs by SRB assay; format: functional; in short: as §1
A-431 = assay: Cytotoxicity against human A431 cells assessed as growth inhibition measured after 72 hrs by SRB assay; format: functional; in short: as §1
DU-145 = assay: Cytotoxicity against human DU-145 cells assessed as growth inhibition measured after 72 hrs by SRB assay; format: functional; in short: as §1
BE(2)-C = assay: Cytotoxicity against human BE2C cells assessed as growth inhibition measured after 72 hrs by SRB assay; format: functional; in short: as §1
[1] = Cytotoxicity against human SJG2 cells assessed as growth inhibition measured after 72 hrs by SRB assay; format: functional; settings: SJ-G2; in short: as §1
MIA PaCa-2 = assay: Cytotoxicity against human MIA cells assessed as growth inhibition measured after 72 hrs by SRB assay; format: functional; in short: as §1
HT-29 = assay: Cytotoxicity against human HT29 cells assessed as growth inhibition measured after 72 hrs by SRB assay; format: functional; in short: as §1
MCF7 = assay: Cytotoxicity against human MCF-7 cells assessed as growth inhibition measured after 72 hrs by SRB assay; format: functional; in short: as §1
[2] = Cytotoxicity against human MCF10A cells assessed as growth inhibition measured after 72 hrs by SRB assay; format: cell-based, MCF-10A
[3] = Selectivity index, ratio of GI50 for human MCF10A cells to GI50 for human HT-29 cells by SRB assay; format: toxicity; settings: MCF10A cells versus HT-29 cells, read-out: RatioGI50
In short: (§2)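 Fold selectivity is the MCF10A GI50 divided by the cancer-line GI50. Each GI50 is from the 72 h SRB assay: eight-point dose-response, day-0 optical density baseline, three to four separate replicates.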

[4] = Selectivity index, ratio of GI50 for human MCF10A cells to GI50 for human MCF-7 cells by SRB assay; format: toxicity; settings: MCF10A cells versus MCF-7 cells, read-out: RatioGI50; in short: as §2

Row | Compound | GI50 (U-87 MG) [µM] | GI50 (A2780) [nM] | GI50 (NCI-H460) [nM] | GI50 (A-431) [nM] | GI50 (DU-145) [µM] | GI50 (BE(2)-C) [nM] | GI50 [1] [nM] | GI50 (MIA PaCa-2) [µM] | GI50 (HT-29) [nM] | GI50 (MCF7) [nM] | GI50 at 72 h [2] [nM] | selectivity ratio [3] | selectivity ratio [4]
1 | Cc1ccc(CN2CCN(CC(O)COc3ccc(/C=C(\C#N)c4ccc(Cl)c(Cl)c4)cc3)CC2)cc1 (racemic) | 3.6 | 1500 | 2700 | 2400 | 4.5 | 2000 | 2400 | 2.6 | 1400 | 1700 | 2400 | – | –
2 | N#C/C(=C\c1ccc(OCC(O)CN2CCN(c3ccccc3)CC2)cc1)c1ccc(Cl)c(Cl)c1 (racemic) | 5.4 | 6300 | 4000 | 6300 | 3.5 | 16000 | 9000 | 5.7 | 3300 | 4100 | 4800 | – | –
3 | COc1ccc(NCC(O)COc2ccc(/C=C(\C#N)c3ccc(Cl)c(Cl)c3)cc2)cc1 (racemic) | 29 | 17000 | 16000 | 62000 | 28 | 41000 | 32000 | 27 | 3700 | 5200 | 19000 | 5.1 | 3.6
4 | CC1CCN(CC(O)COc2ccc(/C=C(\C#N)c3ccc(Cl)c(Cl)c3)cc2)CC1 (racemic) | 2.9 | 2700 | 2900 | 2600 | 4.6 | 2600 | 3000 | 3.4 | 1700 | 2300 | 2700 | – | –
5 | N#C/C(=C\c1ccc(OCC(O)CN2CCCCC2)cc1)c1ccc(Cl)c(Cl)c1 (racemic) | 3 | 2700 | 3000 | 2100 | 2.9 | 2500 | 2500 | 2.6 | 660 | 2500 | 2500 | 3.8 | –
6 | N#C/C(=C\c1ccc(OCC(O)CN2CCC(c3ccccc3)CC2)cc1)c1ccc(Cl)c(Cl)c1 (racemic) | 2.9 | 2700 | 2700 | 2600 | 2.7 | 2600 | 2500 | 2.4 | 1900 | 2500 | 2500 | – | –
7 | CC(=O)c1ccc(N2CCN(CC(O)COc3ccc(/C=C(\C#N)c4ccc(Cl)c(Cl)c4)cc3)CC2)cc1 (racemic) | > 50 | 40000 | > 50000 | 30000 | 12 | > 50000 | > 50000 | > 50 | 7700 | 11000 | 7500 | – | –
8 | N#C/C(=C\c1ccc(OCC(O)CN2CCN(c3ccc(C(F)(F)F)cc3)CC2)cc1)c1ccc(Cl)c(Cl)c1 (racemic) | > 50 | > 50000 | > 50000 | > 50000 | > 50 | > 50000 | > 50000 | > 50 | – | > 50000 | > 50000 | – | –
9 | N#C/C(=C\c1ccc(OCC(O)CN2CCN(c3ccc(Cl)cc3)CC2)cc1)c1ccc(Cl)c(Cl)c1 (racemic) | > 50 | 15000 | 28000 | 27000 | 32 | > 50000 | 24000 | 17 | 9000 | 15000 | 18000 | – | –
10 | CC1CCCN(CC(O)COc2ccc(/C=C(\C#N)c3ccc(Cl)c(Cl)c3)cc2)C1 (racemic) | 2.8 | 2800 | 2900 | 2500 | 4 | 2600 | 2800 | 3.3 | 2400 | 2300 | 2500 | – | –
11 | N#C/C(=C\c1ccc(OCC(O)CNC23CC4CC(CC(C4)C2)C3)cc1)c1ccc(Cl)c(Cl)c1 (racemic) | 2.5 | 1700 | 1800 | 2100 | 2.5 | 2200 | 2000 | 1.9 | 890 | 2000 | 2500 | – | –
12 | CN(C)CC(O)COc1ccc(/C=C(\C#N)c2ccc(Cl)c(Cl)c2)cc1 (racemic) | 3.2 | 2500 | 2800 | 1600 | 2.7 | 2500 | 2700 | 2.3 | 750 | 1900 | 2800 | 3.7 | –
13 | N#C/C(=C\c1ccc(OCC(O)CNC2CCCCC2)cc1)c1ccc(Cl)c(Cl)c1 (racemic) | 2.8 | 2900 | 2200 | 2200 | 2.4 | 2800 | 2700 | 2.7 | 2000 | 2700 | 2800 | – | –
14 | N#C/C(=C\c1ccc(OCC(O)CN2CCN(c3ccc([N+](=O)[O-])cc3)CC2)cc1)c1ccc(Cl)c(Cl)c1 (racemic) | > 50 | > 50000 | > 50000 | > 50000 | > 50 | > 50000 | > 50000 | > 50 | > 50000 | > 50000 | > 50000 | – | –
15 | N#C/C(=C\c1ccc(OCC(O)CN2CCCCCC2)cc1)c1ccc(Cl)c(Cl)c1 (racemic) | 3.8 | 3000 | 3500 | 2900 | 4.6 | 2600 | 5300 | 5.5 | 1700 | 2800 | 3100 | – | –
16 | CN1CCN(CC(O)COc2ccc(/C=C(\C#N)c3ccc(Cl)c(Cl)c3)cc2)CC1 (racemic) | 2.7 | 2500 | 2600 | 1800 | 2.4 | 2400 | 2200 | 2.6 | 1200 | 2300 | 2400 | – | –
17 | N#C/C(=C\c1ccc(OCC(O)CNc2ccc(Cl)cc2)cc1)c1ccc(Cl)c(Cl)c1 (racemic) | 16 | 10000 | 11000 | 15000 | 15 | 14000 | 15000 | 14 | 7000 | 11000 | 17000 | – | –
18 | N#C/C(=C\c1ccc(OCC(O)CNc2ccc(Br)cc2)cc1)c1ccc(Cl)c(Cl)c1 (racemic) | 16 | 10000 | 6800 | 11000 | 13 | 11000 | 11000 | 11 | 6000 | 5300 | 13000 | – | –
19 | Cc1ccc(N2CCN(CC(O)COc3ccc(/C=C(\C#N)c4ccc(Cl)c(Cl)c4)cc3)CC2)cc1 (racemic) | 6 | 3000 | 2500 | 3100 | 2.7 | 2700 | 2900 | 3 | 2600 | 2300 | 3500 | – | –
20 | N#C/C(=C\c1ccc(OCC(O)CNC2C3CC4CC(C3)CC2C4)cc1)c1ccc(Cl)c(Cl)c1 (racemic) | 2.7 | 2500 | 2700 | 2800 | 2.6 | 2600 | 2600 | 2.4 | 1400 | 2100 | 2700 | – | –
21 | CC1CCCCN1CC(O)COc1ccc(/C=C(\C#N)c2ccc(Cl)c(Cl)c2)cc1 (racemic) | 2.9 | 2700 | 2700 | 1600 | 3 | 2400 | 2800 | 2.7 | 360 | 2100 | 2500 | 6.9 | –
22 | N#C/C(=C\c1ccc(OCC(O)CN2CCCC2)cc1)c1ccc(Cl)c(Cl)c1 (racemic) | 5.6 | 2700 | 3000 | 2600 | 4.2 | 2800 | 3700 | 5.6 | 1500 | 2800 | 2900 | – | –
23 | N#C/C(=C\c1ccc(OCC(O)CN2CCOCC2)cc1)c1ccc(Cl)c(Cl)c1 (racemic) | 17 | 8900 | 8700 | 3000 | 13 | 3000 | 9300 | 13 | 3100 | 5300 | 5600 | – | –
